Series [1] in a line: Inhibition of Trypanosoma brucei FolD dehydrogenase activity assessed as formation of 5,10-CH=THF from 5,10-CH2-THF after 5 mins by spectrophotometric analysis. The procedure, abridged: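 Recombinant T. brucei FolD from E. coli BL21 (DE3), Ni²⁺-affinity purified. Assay at 27 °C in 25 mM MOPS pH 7.3 with 30 mM 2-mercaptoethanol, 35 μM mTHF and 1 mM NADP⁺, started with NADP⁺. Reaction stopped at 5 min with an equal volume of 1 M HCl, product read at 350 nm (ε 24.9 mM⁻¹ cm⁻¹). Compounds from 10 mM DMSO stocks, first tested at 0–50–100 μM. Data fitted to a competitive model by linear regression.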

For series [2], the system named is Trypanosoma brucei brucei. Description: Antiparasitic activity against bloodstream form of Trypanosoma brucei brucei 427 […] assessed as growth inhibition after 72 hrs by Alamar Blue assay. The class given is functional, organism-based. Background: Resazurin is reduced to fluorescent resorufin, in cell work by metabolically active cells.

The test system of the next series is THP-1. In words: Cytotoxicity against macrophages differentiated from human THP1 cells assessed as cell viability after 72 hrs by MTT assay. The class given is cell-based. Particulars: THP-1, 72 h. Summed up:
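THP1-differentiated macrophages, 10⁵ cells/well, adhered overnight, then exposed to a compound concentration range for 72 h at 37 °C. MTT at 0.5 mg/mL added for 4 h in the dark, and formazan dissolved in isopropanol. Absorbance read at 570 nm with 660 nm background. Viability given relative to untreated cells, and IC₅₀ from linear regression.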
(Tetrazolium dyes change colour on reduction, which living cells bring about.)

A short description of series [3]: Selectivity index, ratio of IC50 for macrophages differentiated from human THP1 cells to IC50 for bloodstream form of Trypanosoma brucei brucei 427. The class given is toxicity, cell-based, THP-1. Particulars: read-out: Ratio IC50. The procedure, abridged: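 Bloodstream-form T. b. brucei 427 in HMI-9 with 10% heat-inactivated FBS at 37 °C, 5% CO2: about 2,000 cells per well with serial drug dilutions for 72 h, then resazurin 45.5 μM for 4 h, fluorescence ex 528/em 590 nm. THP1-differentiated macrophages at 10⁵ cells/well: 72 h at 37 °C, MTT 4 h, A570 minus 660 nm versus untreated. Both IC50s by linear regression.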

Series [4] is described as follows: Competitive inhibition of Pseudomonas aeruginosa FolD dehydrogenase activity.
A short description of series [5]: Competitive inhibition of recombinant Leishmania major hexahistidine-tagged FolD dehydrogenase activity expressed in Escherichia coli by Michaelis-Menten plot analysis in presence of 5,10-CH2-THF.
The mark [6] stands for this setting: Trypanosoma brucei, 427, 72 h, read-out: IC50.

A word on the IC50: it is the concentration that gives 50% inhibition. The term Ki denotes a measure of affinity in units of concentration, obtained from inhibition or displacement.

Calls of active or inactive are those of the source. The calls are words filed in the database; no cut-off is given here.

In the case of `Nc1nc(N)c(NC(=O)Nc2ccc(C(=O)N[C@@H](CCCC(=O)O)C(=O)O)cc2)c(=O)[nH]1`, the IC50 was 1 µM in series [1], “Not Active” in series [2] and 90 µM with THP-1. Besides, the Ki in series [1] was 0.48 µM.
On to `Nc1nc(N)c(NC(=O)Nc2ccc(C(=O)N[C@@H](Cc3ccccc3)C(=O)O)cc2)c(=O)[nH]1`, for which the IC50 is 1.1 µM in series [1], “Not Active” in series [2] and 94 µM in the series with THP-1. In addition, the Ki in series [1] was found to be 0.54 µM.
Regarding `Nc1nc(N)c(NC(=O)Nc2ccc(C(=O)N[C@@H](CCC(=O)O)C(=O)O)cc2)c(=O)[nH]1`, the figures for the IC50 (in series [1]; in series [2] (setting [6]); in the series with THP-1) were 2.2 µM, 49 µM and 194 µM, respectively. The Ki in series [1] stood at 1.1 µM. Also, the selectivity ratio in series [3] was found to be 4.
With `C[C@H](NC(=O)c1ccc(NC(=O)Nc2c(N)nc(N)[nH]c2=O)cc1)C(=O)O`, the IC50 is 6.3 µM in series [1], “Not Active” in series [2] and 113 µM in the series on THP-1. The Ki in series [1] was found to be 3.2 µM.
For the molecule `Nc1nc2c(c(=O)[nH]1)N1C(=O)N(c3ccc(C(=O)NC(CCC(=O)O)C(=O)O)cc3)CC1CN2` (stereo unspecified), the IC50 in series [1] is 20 µM; in series [2] (setting [6]) it was 57 µM; in the series on THP-1, 103 µM. For the same molecule, the figures for the Ki in series [1], in series [4] and in series [5] were 8.5 µM, 0.03 µM and 0.105 µM, respectively. Also, the selectivity ratio in series [3] was found to be 1.8.
Regarding `Nc1nc(N)c(NC(=O)Nc2ccc(C(=O)NCCCC(=O)O)cc2)c(=O)[nH]1`, the figures for the IC50 (in series [1]; in series [2]; with THP-1) were 213 µM, “Not Active” and 98 µM, respectively. Moreover, the Ki in series [1] worked out at 168 µM.
In the same order, the values of `Nc1nc(N)c(NC(=O)Nc2ccc(C(=O)N[C@@H](Cc3ccc(O)cc3)C(=O)O)cc2)c(=O)[nH]1` are 9.3 µM, “Not Active”, 77 µM and 7.3 µM.
Regarding `N=C(N)c1ccc(OCCCCCOc2ccc(C(=N)N)cc2)cc1` [PENTAMIDINE], the 50% inhibitory concentration (IC50) in series [2] (setting [6]) turned out to be 0.0016 µM.
`Cc1ccc(C(=O)Nc2ccc(S(=O)(=O)O)c3cc(S(=O)(=O)O)cc(S(=O)(=O)O)c23)cc1NC(=O)c1cccc(NC(=O)Nc2cccc(C(=O)Nc3cc(C(=O)Nc4ccc(S(=O)(=O)O)c5cc(S(=O)(=O)O)cc(S(=O)(=O)O)c45)ccc3C)c2)c1`: the “growth inhibition (GI)” value in series [2] was “Active”.
On to `CCOC(=O)CC[C@H](NC(=O)c1ccc(NC(=O)Nc2c(N)nc(N)[nH]c2=O)cc1)C(=O)OCC`, for which the IC50 in series [1] came to 250 µM; in series [2] (setting [6]) it was 92 µM; with THP-1, 205 µM. Besides, the selectivity ratio in series [3] stood at 2.2.
In the same order, the values of `CCOC(=O)c1ccc(NC(=O)Nc2c(N)nc(N)[nH]c2=O)cc1` are 250 µM, 89 µM, 97 µM and 1.1.
For `Nc1nc(N)c(NC(=O)Nc2ccc(C(=O)O)cc2)c(=O)[nH]1`, in that order: 83 µM, 74 µM, 97 µM and 1.3.
